KCNK3 block: human KCNK3 channel inhibitors, primary screen, CHO cells, FluxOR thallium flux, B-score; B-score at 10 µM; 0.84% of 340,000 active; Potassium channel subfamily K member 3 (Homo sapiens), O14649; FluxOR fluorescence; hits give low values;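 active = B-score under library mean minus 4 SD, starting fluorescence ratio at most library mean plus 5 SD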;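 also: more negative B-score means stronger inhibition of thallium flux through KCNK3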
Target sequence (O14649 whole entry, looked up): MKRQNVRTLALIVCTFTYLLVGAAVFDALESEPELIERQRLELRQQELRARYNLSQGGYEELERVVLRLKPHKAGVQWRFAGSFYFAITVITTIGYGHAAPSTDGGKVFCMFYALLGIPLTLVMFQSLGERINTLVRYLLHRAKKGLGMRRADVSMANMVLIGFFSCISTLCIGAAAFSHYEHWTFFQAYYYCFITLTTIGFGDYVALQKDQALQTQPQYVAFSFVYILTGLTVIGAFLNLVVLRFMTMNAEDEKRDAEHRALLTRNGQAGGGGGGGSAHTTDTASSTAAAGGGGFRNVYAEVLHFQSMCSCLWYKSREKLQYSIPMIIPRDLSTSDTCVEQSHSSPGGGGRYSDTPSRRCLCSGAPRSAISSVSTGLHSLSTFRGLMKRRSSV
hERG rescue: hERG rescue from dofetilide block, primary screen, cell-based, CHO-hERG, FluxOR thallium flux, dofetilide IC70; dofetilide IC70 present; 0.51% of 310,000 active; Voltage-gated inwardly rectifying potassium channel KCNH2 (Homo sapiens), Q12809; activation (rescue from dofetilide block), less the hit threshold, % at 10 µM;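 active = activation above the mean of controls blocked by dofetilide plus 5 SD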;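 also: thallium influx through hERG after potassium depolarization seen as dye fluorescence rise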
KCNQ1 block: inhibitors of human KCNQ1 channel, primary screen, cell-based, thallium flux, high-throughput. Potassium voltage-gated channel subfamily KQT member 1 (Homo sapiens), P51787. CHO-K1 KCNQ1, FluxOR thallium flux fluorescence; hits give high values. B-score at 10 µM. 1.3% of 310,000 active. AID 2642, 2010;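 active = compounds whose thallium flux B-score, printed positive for inhibition, exceeds three library SD while starting fluorescence stays within three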;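 also: channel opened by potassium depolarization with thallium stimulus after 20 min compound exposure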
KCNQ1 pot: potentiators or activators of KCNQ1 channel, primary screen, cell-based, thallium flux, high-throughput; Potassium voltage-gated channel subfamily KQT member 1 (Homo sapiens), P51787; CHO-K1 KCNQ1, thallium flux FluxOR fluorescence; hits give high values; B-score at 10 µM; 0.35% of 310,000 active;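 active = fluorescence ratio B-score, a plate-corrected score, at least three library SD, with initial intensity B-score within 5 SD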
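assay system = KCNQ1-transfected CHO-K1 cells | medium = assay buffer with matched DMSO | probe or stimulus = depolarizing K+/Tl+ stimulus, K2SO4 and Tl2SO4 each 12.5 mM in 5x stock | dosing = single dose | incubation = dye 90 min, compound 20 min, room temperature | detection = kinetic FluxOR fluorescence, 10 s baseline plus 110 s post-stimulus | evaluation = ratio B score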
KCC2 mod: KCC2 cotransporter modulators, thallium flux, primary screen, cell-based, HEK293 KCC2, FluoZin-2 fluorescence, MLSMR; KCC2 cells, thallium flux FluoZin-2 fluorescence; Solute carrier family 12 member 5 (Homo sapiens), Q9H2X9; B-score of Tl+ flux slope (higher = more flux/activation; lower = inhibition) at 10 µM; 2.2% of 190,000 active;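 active = thallium flux slope and its plate-corrected score both differing from the plate sample mean at a set confidence after two filtering rounds, in either direction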;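 also: slope of fluorescence scaled to starting intensity during 10 to 20 s after thallium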
KCNK9 block: KCNK9 potassium channel inhibitors, primary screen, HEK293 cells, thallium flux; Potassium channel subfamily K member 9 (Homo sapiens), Q9NPC2; FluxOR thallium flux fluorescence; hits give low values; B-score at 10 µM; 1.2% of 310,000 active; AID 488922, 2010;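 active = ratio B-score over 3 SD below the library mean, with starting fluorescence within 5 SD of its mean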;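 also: negative B-score means less thallium flux so channel inhibition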
* = called active by the depositor. Compounds with a hit are over-represented: about 4.1% of the library has one in this group of screens.

For COc1ccc(OC)c(NC(=O)CCN2CCN(C)CC2)c1 the results were KCNK3 block inactive, hERG rescue -3, KCNQ1 block inactive, KCNQ1 pot inactive and KCNK9 block inactive.
Screening Cc1nc2ccc(NC(=O)c3cccs3)cc2s1 returned KCNK3 block inactive, hERG rescue -19, KCNQ1 block inactive, KCNQ1 pot inactive and KCNK9 block inactive.
Screening CCOc1ccc(CN(C)Cc2cc(=O)oc3cc(C)c(Cl)cc23)cc1 returned KCNK3 block inactive, hERG rescue -2, KCNQ1 block inactive, KCNQ1 pot inactive and KCNK9 block inactive.
Cc1cccc(C(=O)N2CCC(Cc3ccccc3)CC2)c1[N+](=O)[O-] was read as KCNK3 block inactive, hERG rescue -6, KCNQ1 block inactive, KCNQ1 pot inactive, KCC2 mod -4.2* and KCNK9 block inactive.
O=C(O)CN1C(=O)/C(=C\c2cn(CC(=O)N3CCOCC3)c3ccccc23)SC1=S was read as KCNK3 block inactive, hERG rescue -15, KCNQ1 block 6*, KCNQ1 pot inactive, KCC2 mod -0.33 and KCNK9 block inactive.
`C[C@H](NC(=O)c1nc[nH]c1C(=O)NC(c1ccccc1)c1ccccc1)C(=O)OC(C)(C)C` gave KCNK3 block inactive, hERG rescue -9, KCNQ1 block inactive, KCNQ1 pot inactive, KCC2 mod -0.83 and KCNK9 block -7*.
Screening CCNc1nc(NC(C)C)nc(N(C#N)CCOc2ccc(Cl)cc2Cl)n1 returned KCNK3 block -11*, hERG rescue -6, KCNQ1 block inactive, KCNQ1 pot inactive and KCNK9 block -7.5*.
`Cc1ccc(N=Cc2c(O)n(-c3cc(Cl)ccc3N3CCOCC3)c(=O)c3ccccc23)cc1C` gave KCNK3 block inactive, hERG rescue -9, KCNQ1 block 10*, KCNQ1 pot inactive, KCC2 mod -0.081 and KCNK9 block inactive.
Cc1nc(C)c(-c2ccc(SCc3ccccc3C)nn2)s1 was read as KCNK3 block inactive, hERG rescue -6, KCNQ1 block inactive, KCNQ1 pot inactive and KCNK9 block -7.9*.
Screening O=c1c(-c2cccc3ccccc23)[n+]([O-])c2ccccc2n1O returned KCNK3 block inactive, hERG rescue 9.5*, KCNQ1 block inactive, KCNQ1 pot inactive, KCC2 mod 1.3 and KCNK9 block inactive.
Screening CC(NC(=O)Nc1cccc([N+](=O)[O-])c1)(C(F)(F)F)C(F)(F)F returned KCNK3 block inactive, hERG rescue -22, KCNQ1 block 12*, KCNQ1 pot inactive, KCC2 mod -1 and KCNK9 block inactive.
`CCOC(=O)c1sc(=S)n(C)c1NC(=O)c1ccc(C(C)(C)C)cc1` gave KCNK3 block inactive, hERG rescue -10, KCNQ1 block 11*, KCNQ1 pot inactive, KCC2 mod -2 and KCNK9 block inactive.
For S=C1NCC(c2ccccc2)S1 (centres undefined) the results were KCNK3 block inactive.
Screening Cc1cc([N+](=O)[O-])ccc1-c1ccc(C2Nc3ccccc3C(=O)N2O)o1 (centres undefined) returned KCNK3 block inactive, hERG rescue 2, KCNQ1 block inactive, KCNQ1 pot 13*, KCC2 mod 8.4* and KCNK9 block inactive.
Screening COc1ccccc1C1N=C(c2ccccc2C)NO1 (centres undefined) returned KCNK3 block inactive, hERG rescue -4, KCNQ1 block inactive, KCNQ1 pot inactive and KCNK9 block inactive.
CCn1nc(C)cc1-c1nnc(Sc2ncc([N+](=O)[O-])s2)n1C was read as KCNK3 block inactive, hERG rescue -26, KCNQ1 block 11*, KCNQ1 pot inactive and KCNK9 block inactive.
Screening CCOc1cccc2cc(-c3cn4cc(C)ccc4n3)c(=O)oc12 returned KCNK3 block inactive, hERG rescue 10*, KCNQ1 block inactive, KCNQ1 pot inactive, KCC2 mod 1.5 and KCNK9 block inactive.
For CC(C)n1cc(C(=O)N2CCCC(N3CCN(c4cccc(Cl)c4)CC3)C2)cn1 (centres undefined) the results were KCNK3 block inactive, hERG rescue -7, KCNQ1 block inactive, KCNQ1 pot inactive and KCNK9 block inactive.
For Clc1cccc(CSc2nnc(-c3sccc3-n3cccc3)o2)c1 the results were KCNK3 block inactive, hERG rescue -5, KCNQ1 block 7*, KCNQ1 pot inactive, KCC2 mod -0.077 and KCNK9 block inactive.
`COc1ccc(CCC(=O)NCCOc2ccc(C)cc2)cc1` gave KCNK3 block inactive, hERG rescue -3, KCNQ1 block inactive, KCNQ1 pot 11* and KCNK9 block inactive.
`COCCOC1CCN(C(=O)c2cc(COc3ccc(F)cc3F)on2)CC1` gave KCNK3 block inactive, hERG rescue -8, KCNQ1 block inactive, KCNQ1 pot inactive and KCNK9 block inactive.
Screening FC(F)(F)c1ccc(/C=N/NC(=S)NC2CCCCC2)cc1 returned KCNK3 block inactive, hERG rescue -3, KCNQ1 block inactive, KCNQ1 pot inactive, KCC2 mod 0.2 and KCNK9 block inactive.
For CCOC(=O)c1cc(-c2nnc(-c3ccc(Oc4ccccc4)cc3)o2)c(C)nc1C the results were KCNK3 block -10*, hERG rescue -23, KCNQ1 block inactive, KCNQ1 pot inactive, KCC2 mod -0.62 and KCNK9 block inactive.
Screening O=C(NC12CC3CC(CC(C3)C1)C2)c1cc([N+](=O)[O-])ccc1N1CCOCC1 returned KCNK3 block inactive, hERG rescue -12, KCNQ1 block 7*, KCNQ1 pot inactive, KCC2 mod 0.18 and KCNK9 block inactive.
For COc1ccccc1-n1c(-c2ccccc2)c[nH]c1=S the results were KCNK3 block inactive, hERG rescue -12, KCNQ1 block inactive, KCNQ1 pot inactive, KCC2 mod -0.53 and KCNK9 block inactive.
`COc1cc(NC(=O)c2ccc(F)cc2)c(OC)cc1Cl` gave KCNK3 block inactive, hERG rescue -6, KCNQ1 block inactive, KCNQ1 pot inactive, KCC2 mod 0.55 and KCNK9 block inactive.
Screening Cc1noc(C)c1S(=O)(=O)Nc1ccc2c(c1)C(=O)N([C@H](C)CO)C[C@H](C)[C@@H](CN(C)C(=O)NC1CCCCC1)O2 returned KCNK3 block inactive.
CCC(C)NC(=S)N1CCN(C(c2ccccc2)c2ccccc2)CC1 (centres undefined) was read as KCNK3 block inactive, hERG rescue -7, KCNQ1 block inactive, KCNQ1 pot inactive, KCC2 mod -0.66 and KCNK9 block -7.7*.
For O=C(NCc1ccccc1)c1ccc2ccccc2n1 the results were KCNK3 block inactive, hERG rescue -3, KCNQ1 block inactive, KCNQ1 pot inactive and KCNK9 block inactive.
